Numbering of substitutions follows the chain as printed. Numbered stars: 1 amine (or outer) side, 2 acyl side, 3 side chain; on linkers, the order of the positions; unused ones are H or OH. Bridge positions count the residues as written; N and C are the ends. Square brackets hold non-standard residues; d marks the D form. Peptide text beside a SMILES is read from it. X1 = CC(=O)NC(C(=O)OC(C(C)C)C(N[*:1])C(=O)[*:2])C(O)C(C)C; PhLac = O=C(O)[CH](O)Cc1ccccc1; NMeT = CN[CH](C(=O)O)[CH](C)O; NMeA = CN[CH](C)C(=O)O; NMeDha = C=C(NC)C(=O)O
Key:
[1] = system: mock-transfected HEK293T cells; assay: Ca2+ response of mock-transfected HEK293T cells; type: cell-based, human; settings: 200 μM
Procedure, shortened: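 Sham-transfected HEK293T cells loaded with Fluo-8 AM (2 μg/ml) in recording buffer for 25 min at room temperature, then 5 min in recording buffer. FLIPR read at room temperature every 1 s; 200 μM test compound or Zn2+ dispensed at 30 s, followed by 150 s recording.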

GHSR = GHSR (Homo sapiens, UniProt Q92847); assay: FLIPR Ca2+ assay, GHSR expressed in HEK293T-Gα15-GCaMP6s cells; type: cell-based; settings: for GHSR activation: 200 μM BAs; for Maximal efficacy at GHSR: normalized to 1 μM ghrelin
Sequence of GHSR (Q92847 whole entry): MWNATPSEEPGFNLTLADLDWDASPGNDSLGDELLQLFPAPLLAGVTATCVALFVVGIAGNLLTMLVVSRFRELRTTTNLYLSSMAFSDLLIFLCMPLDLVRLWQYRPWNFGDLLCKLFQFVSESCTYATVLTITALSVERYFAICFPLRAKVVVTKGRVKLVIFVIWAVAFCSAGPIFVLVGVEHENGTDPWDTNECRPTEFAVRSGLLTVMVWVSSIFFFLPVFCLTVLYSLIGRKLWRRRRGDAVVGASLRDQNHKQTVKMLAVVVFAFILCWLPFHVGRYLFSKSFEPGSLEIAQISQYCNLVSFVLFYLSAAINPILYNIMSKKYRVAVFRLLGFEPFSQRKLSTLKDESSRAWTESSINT

GPBAR1 = target: T1, GPBAR1 (Homo sapiens, UniProt Q8TDU6); assay: CRE luciferase reporter assay; type: cell-based
T1 sequence (Q8TDU6 1-330): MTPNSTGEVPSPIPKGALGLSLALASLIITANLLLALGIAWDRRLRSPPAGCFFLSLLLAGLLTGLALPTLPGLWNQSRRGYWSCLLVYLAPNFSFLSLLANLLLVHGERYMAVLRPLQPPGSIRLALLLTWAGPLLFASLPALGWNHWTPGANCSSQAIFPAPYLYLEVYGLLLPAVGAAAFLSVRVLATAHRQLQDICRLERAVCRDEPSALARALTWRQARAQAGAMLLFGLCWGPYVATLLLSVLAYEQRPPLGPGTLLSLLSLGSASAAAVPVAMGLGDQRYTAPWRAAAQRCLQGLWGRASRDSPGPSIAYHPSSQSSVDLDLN

GPR39 [2] = settings: cited from earlier work
pancreatic acinar cells [3] = assay: Ca2+ imaging in freshly isolated pancreatic acinar cells; type: cell-based, mouse
mouse GPR39 = target: T2, mouse GPR39 (Mus musculus, UniProt Q5U431); assay: FLIPR Ca2+ assay in HEK293T cells stably expressing mouse GPR39; type: cell-based; settings: for GPR39 activation, presence or absence of 4 μM Zn2+: with or without 4 μM Zn2+
T2 sequence (Q5U431 1-456): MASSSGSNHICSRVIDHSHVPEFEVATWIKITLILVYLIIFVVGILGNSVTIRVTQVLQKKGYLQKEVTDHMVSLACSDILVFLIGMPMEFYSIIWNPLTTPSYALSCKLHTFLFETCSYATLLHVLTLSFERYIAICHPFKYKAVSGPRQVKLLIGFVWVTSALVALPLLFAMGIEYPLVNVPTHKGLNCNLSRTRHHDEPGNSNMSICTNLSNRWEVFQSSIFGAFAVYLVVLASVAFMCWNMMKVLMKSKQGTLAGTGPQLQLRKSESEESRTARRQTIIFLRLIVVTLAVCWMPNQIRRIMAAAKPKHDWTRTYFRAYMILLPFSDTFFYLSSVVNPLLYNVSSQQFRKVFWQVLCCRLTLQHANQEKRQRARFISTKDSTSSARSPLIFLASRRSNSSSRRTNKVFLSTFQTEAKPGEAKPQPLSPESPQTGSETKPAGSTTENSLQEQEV

pancreatic acinar cells [4] = assay: Amylase release from isolated pancreatic acini; type: cell-based, mouse; settings: 500 μM LCAS, 500 μM TLCAS, 1 nM caerulein
Procedure, shortened: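 Mouse acini (WT, Gpr39−/−, Gpbar1−/−) isolated and held as for the LDH assay, then exposed to test compound at 37°C for 30 min. Amylase activity measured in supernatant. Vehicle leakage subtracted as basal; net release expressed as % of total activity (0.5% Triton X-100 lysate). One-way ANOVA with Tukey posttest versus WT.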

pancreatic acinar cells [5] = assay: Acinar cell injury: PI uptake, LDH leakage, blebbing; type: cell-based, mouse; settings: 4 hours
Procedure, shortened: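 Mouse acini (WT, Gpr39−/−, Gpbar1−/−) digested with 1 mg/ml collagenase IV, collected on 150-μm nylon cloth, and suspended in Hepes-buffered DMEM/F12 with 1 mg/ml BSA. Exposed to test compound at 37°C for 4 h. LDH in supernatant measured by kit, expressed as % of total LDH (0.5% Triton X-100 lysate). PI uptake: acini resuspended in 2 μg/ml PI, fluorescence ex 536/em 617 nm, normalized to vehicle.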

[6] = system: zebrafish (Danio rerio) GPR39 (zfGPR39); assay: FLIPR Ca2+ assay, HEK293T cells expressing zebrafish GPR39; type: cell-based
Procedure, shortened: (§1)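 HEK293T cells expressing mouse GPR39 H17A/H19A mutant or zebrafish GPR39, Fluo-8-loaded, read by FLIPR at room temperature (addition at 30 s, 150 s recording). Where Zn2+ used, cells preincubated with 4 μM Zn2+ in recording buffer for 5 min and it was kept with all compound concentrations. Responses normalized to 200 μM LCAS; n = 3 or 4.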

X. laevis GPR39 = assay: FLIPR Ca2+ assay, HEK293T cells expressing frog GPR39; type: cell-based, frog (Xenopus laevis)
GPR39 [7] = target: T3, GPR39 (Homo sapiens, UniProt O43194); type: cell-based; settings: 200 μM
T3 sequence (O43194 1-453): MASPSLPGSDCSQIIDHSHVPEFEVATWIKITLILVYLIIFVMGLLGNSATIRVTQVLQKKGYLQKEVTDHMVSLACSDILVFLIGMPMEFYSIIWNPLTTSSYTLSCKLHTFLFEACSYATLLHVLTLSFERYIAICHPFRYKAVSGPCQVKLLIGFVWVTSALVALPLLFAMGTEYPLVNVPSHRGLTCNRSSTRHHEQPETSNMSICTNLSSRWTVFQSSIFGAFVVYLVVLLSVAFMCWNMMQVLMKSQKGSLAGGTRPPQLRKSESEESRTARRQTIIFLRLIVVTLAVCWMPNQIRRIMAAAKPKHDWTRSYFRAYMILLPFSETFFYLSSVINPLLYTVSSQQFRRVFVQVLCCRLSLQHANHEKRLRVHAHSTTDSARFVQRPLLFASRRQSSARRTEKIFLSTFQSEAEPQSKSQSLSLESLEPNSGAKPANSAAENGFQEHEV
Procedure, shortened: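 HEK293T cells stably expressing Gα15 and GCaMP6s, on poly-D-lysine-coated plates, transiently transfected with human GPCR cDNAs. Test compound added by pipette at 200 μM; intracellular Ca2+ imaged by confocal microscopy.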

H17A/H19A mutant GPR39 = target: T4, H17A/H19A mutant GPR39 (Mus musculus, UniProt Q5U431, H17A/H19A); assay: FLIPR Ca2+ assay, HEK293T cells expressing GPR39 H17A/H19A mutant; type: cell-based
T4 sequence (Q5U431 1-456 H17A/H19A): T2 sequence (Q5U431 1-456) with H17A, H19A
Procedure, shortened: as §1

G. Gallus GPR39 = assay: FLIPR Ca2+ assay, HEK293T cells expressing chicken GPR39; type: cell-based, chicken (Gallus Gallus)
G. japonicus GPR39 = assay: FLIPR Ca2+ assay, HEK293T cells expressing gecko GPR39; type: cell-based, gecko (Gekko japonicus)
[8] = WT mice, LCAS 500 μM, TLCAS 500 μM, caerulein 100 nM

Compound: C[C@H](CCC(=O)O)[C@H]1CC[C@H]2[C@@H]3CC[C@@H]4C[C@H](O)CC[C@]4(C)[C@H]3C[C@H](O)[C@]12C [DCA, deoxycholic acid]
- Ca2+ elevation in mock-transfected cells [1]: nonspecific Ca^2+ elevations
- Effect on GHSR activation by ghrelin (GHSR; 10 μM BA): did not potentiate or attenuate
- GHSR activation (GHSR): activated
- Maximal efficacy at GHSR (GHSR): comparable to ghrelin
- GPBAR1 activation (GPBAR1): potent agonists

Compound: CCCCC[C@H](O)/C=C/C=C\C/C=C\C/C=C\CCCC(=O)O [15(S)-HETE, 15S-hydroxy-5Z,8Z,11Z,13E-eicosatetraenoic acid]
- GPR39 activation (report) (GPR39 [2]): GPR39 activation

Compound: CC[C@H]1[C@@H](O)[C@@H]2[C@H](C[C@H](O)[C@]3(C)[C@@H]([C@H](C)C[C@H](C)C(=O)O)CC[C@@H]23)[C@@]2(C)CC[C@@H](O)C[C@@H]12 [INT-777]
- Ca2+ elevation in acinar cells by GPBAR1 ligands and agonist (pancreatic acinar cells [3]): not observed

Compound: C[C@H](CCC(=O)O)[C@H]1CC[C@H]2[C@@H]3[C@@H](O)C[C@@H]4C[C@H](O)CC[C@]4(C)[C@H]3CC[C@]12C [UDCA, ursodeoxycholic acid]
- Effect on GHSR activation by ghrelin (GHSR; 10 μM BA): did not potentiate or attenuate
- GHSR activation (GHSR): activated
- Maximal efficacy at GHSR (GHSR): comparable to ghrelin

Compound: C[C@H](CCC(=O)O)[C@H]1CC[C@H]2[C@@H]3[C@H](O)C[C@@H]4C[C@H](O)CC[C@]4(C)[C@H]3CC[C@]12C [CDCA, chenodeoxycholic acid]
- Ca2+ elevation in mock-transfected cells [1]: nonspecific Ca^2+ elevations
- GHSR activation (GHSR): activated
- Maximal efficacy at GHSR (GHSR): comparable to ghrelin

Compound: CC(C)CCC[C@@H](C)[C@H]1CC[C@H]2[C@@H]3CC=C4C[C@@H](O)CC[C@]4(C)[C@H]3CC[C@]12C [cholesterol]
- GPR39 activation, presence or absence of 4 μM Zn2+ (mouse GPR39): could not activate GPR39

Compound: Caerulein
- Effect of deleting Gpbar1 on induced amylase discharge (pancreatic acinar cells [4]): did not alter
- Effect of Gpr39 knockout on induced PI uptake and LDH leakage (pancreatic acinar cells [5]; Gpr39 knockout): did not affect
- LDH release from isolated acinar cells (pancreatic acinar cells [5]; [8]): increased LDH release
- PI uptake into isolated acinar cells (pancreatic acinar cells [5]; [8]): increased PI uptake

Compound: CCCCCC1OC1C/C=C\C/C=C\C/C=C\CCCC(=O)O (racemic) [14(15)-EET, (±)14(15)-epoxy-5Z,8Z,11Z-eicosatrienoic acid]
- GPR39 blockade (report) (GPR39 [2]): blocked

Compound: COc1ccc(Cn2c(CCc3ccccc3)nnc2[C@@H](Cc2c[nH]c3ccccc23)NC(=O)CN)cc1 [JMV-2959, JMV2959]
- Effect on Ca2+ mobilization induced by LCA in GHSR-expressing cells (GHSR; 10 μM JMV2959, LCA 200 μM): moderately but not fully inhibited

Compound: C[C@H](CCC(=O)O)[C@H]1CC[C@H]2[C@@H]3CC[C@@H]4C[C@H](O)CC[C@]4(C)[C@H]3CC[C@]12C [LCA, lithocholic acid]
- Enhancement of GPR39 activation by Zn2+ (mouse GPR39; 4 μM BA): enhanced
- Effect on GHSR activation by ghrelin (GHSR; 1 μM LCA): no effect
- Effect on GHSR activation by ghrelin (GHSR; 10 μM BA): attenuated the effect of ghrelin
- GHSR activation (GHSR): activated
- Sensitivity at GHSR (GHSR; compared with UDCA, DCA, and CDCA): relatively higher sensitivity
- Maximal efficacy at GHSR (GHSR): lower efficacy

Compound: CC(C)CCC[C@@H](C)[C@H]1CC[C@H]2[C@@H]3CC=C4C[C@@H](OS(=O)(=O)O)CC[C@]4(C)[C@H]3CC[C@]12C [cholesterol-S, cholesterol 3-sulfate]
- GPR39 activation, presence or absence of 4 μM Zn2+ (mouse GPR39): could not activate GPR39

Compound: 5b-cholestanpentol
- GPR39 activation, presence or absence of 4 μM Zn2+ (mouse GPR39): robustly activated
- zfGPR39 activation [6]: minimal effects

Compound: [Zn+2] [Zn^2+]
- Response of frog GPR39 (X. laevis GPR39): strong dose-dependent responses
- Ca2+ response of GPR39-transfected HEK293T cells (GPR39 [7]): exhibited Ca^2+ responses
- Effect of H17A/H19A mutations on Zn2+-induced Ca2+ elevation (H17A/H19A mutant GPR39): abolished
- Response of chicken GPR39 (G. Gallus GPR39): strong dose-dependent responses
- Response of gecko GPR39 (G. japonicus GPR39): strong dose-dependent responses
- Zn2+ concentration that notably shifts GPR39 activation by LCAS (mouse GPR39): above 1 μM
- Effect of Zn2+ on GPR39-mediated calcium response to TLCAS (mouse GPR39; 4 μM Zn2+, leftward shift of the dose-response curve): potentiated
- Ca2+ response of mock-transfected HEK293T cells [1]: responded to neither
- zfGPR39 activation [6]: little response

Compound: C=C1C(=O)NC(C)C(=O)N(C)C(C)C(=O)NC(C(OC(=O)C(NC(C)=O)C(O)C(C)C)C(C)C)C(=O)N(C)C(C(C)OC)C(=O)OC(C)C(NC(C)=O)C(=O)OC(Cc2ccccc2)C(=O)N1C (stereo not drawn) [YM254890] (Ac-T[PhLac][NMeDha]A[NMeA][X1][NMeT](Me); ester 1-C; configuration not given here)
- Effect on Ca2+ elevation induced by TLCAS in acinar cells (pancreatic acinar cells [3]; 10 μM YM254890 for 10 min, 500 μM TLCAS): eliminated

From PMC10836733 (Science Advances, 2024)
